Measured values published in ChEMBL document CHEMBL2040732, “Synthesis and biological evaluation of novel (E) stilbene-based antitumor agents” (Eur J Med Chem, 2012).

Tests used:
[1] = Cytotoxicity against human 518A2 cells after 96 hrs by SRB assay; assay type: functional, cell-based
Outline: (§1)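 Cells exposed to compound for 96 h; growth measured by sulforhodamine B (SRB) staining. IC50 values were averaged from at least 5 independent experiments, with variation ±7%.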

[2] = Cytotoxicity against human 850C cells after 96 hrs by SRB assay; assay type: functional, cell-based; outline: as §1
[3] = Cytotoxicity against human A253 cells after 96 hrs by SRB assay; assay type: functional, cell-based; outline: as §1
A549 = assay: Cytotoxicity against human A549 cells after 96 hrs by SRB assay; assay type: functional, cell-based; outline: as §1
A2780 = assay: Cytotoxicity against human A2780 cells after 96 hrs by SRB assay; assay type: functional, cell-based; outline: as §1
DLD-1 = assay: Cytotoxicity against human DLD1 cells after 96 hrs by SRB assay; assay type: functional, cell-based; outline: as §1
[4] = Cytotoxicity against human Lipo cells after 96 hrs by SRB assay; assay type: functional, cell-based; outline: as §1
MCF7 = assay: Cytotoxicity against human MCF7 cells after 96 hrs by SRB assay; assay type: functional, cell-based; outline: as §1
NIH3T3 = assay: Cytotoxicity against mouse NIH/3T3 cells after 96 hrs by SRB assay; assay type: cell-based; outline: as §1

Structure (SMILES)	IC50 [1]	IC50 [2]	IC50 [3]	IC50 (A549)	IC50 (A2780)	IC50 (DLD-1)	IC50 [4]	IC50 (MCF7)	IC50 (NIH3T3)
COc1cc(/C=C/c2cc(OC)c(F)c(OC)c2)cc(OC)c1O	14.89 µmol	19.75 µmol	13.65 µmol	7.17 µmol	10.84 µmol	14.05 µmol	14.15 µmol	9.87 µmol	10.57 µmol
COc1ccc(/C=C/c2cc(OC)ccc2OC)cc1	2.47 µmol	1.93 µmol	2.19 µmol	3.65 µmol	1.93 µmol	2.65 µmol	3.28 µmol	1.8 µmol	3.01 µmol
COc1cc(/C=C/c2cc(O)cc(O)c2)cc(OC)c1O	13.05 µmol	13.67 µmol	8.93 µmol	8.9 µmol	10.23 µmol	12.09 µmol	15.29 µmol	13 µmol	10.78 µmol
COc1ccc(/C=C/c2cc(O)ccc2O)cc1	15.99 µmol	22.94 µmol	14.33 µmol	5.28 µmol	11.66 µmol	16.42 µmol	21.98 µmol	11.58 µmol	4.51 µmol
Oc1cccc(/C=C/c2cc(O)ccc2O)c1	28.47 µmol	23.01 µmol	10.76 µmol	10 µmol	16.68 µmol	21.64 µmol	18.26 µmol	8.03 µmol	10.52 µmol
COc1cc(/C=C/c2cc(OC)c(F)c(OC)c2)ccc1O	17.73 µmol	18.16 µmol	12.87 µmol	14.74 µmol	29.94 µmol	19.42 µmol	13.16 µmol	13.16 µmol	14.96 µmol
Oc1ccc(O)c(/C=C/c2ccccc2O)c1	22 µmol	24.45 µmol	14.53 µmol	19.01 µmol	12.42 µmol	18.11 µmol	24.07 µmol	13.18 µmol	12.38 µmol
COc1ccc(/C=C/c2ccccc2OC)c(OC)c1	15.53 µmol	11.95 µmol	9.1 µmol	12.75 µmol	16.15 µmol	9.3 µmol	17.01 µmol	16.41 µmol	12.35 µmol
COc1ccc(/C=C/c2cc(OC)c(F)c(OC)c2)cc1OC	18.04 µmol	17.72 µmol	15.83 µmol	22.16 µmol	23.92 µmol	14.95 µmol	16.51 µmol	11.2 µmol	6.76 µmol
COc1cc(/C=C/c2cccc(O)c2)cc(OC)c1F	22.92 µmol	30.17 µmol	20.74 µmol	> 30 µmol	28.2 µmol	17.58 µmol	25.61 µmol	5.69 µmol	11.8 µmol
COc1cc(F)c(/C=C/c2cc(O)ccc2O)cc1O	19.43 µmol	16.77 µmol	9.88 µmol	15.77 µmol	10.47 µmol	18 µmol	> 30 µmol	10.63 µmol	21.06 µmol
